Data reported in ChEMBL document CHEMBL3259544, “α-Ketoheterocycle inhibitors of fatty acid amide hydrolase: exploration of conformational constraints in the acyl side chain” (Bioorg Med Chem, 2014).

Experiments:
[1] = biological target: T1, Fatty-acid amide hydrolase 1 (Rattus norvegicus, UniProt P97612); experiment: Inhibition of rat recombinant FAAH expressed in Escherichia coli using [14C]oleamide as substrate assessed as oleic acid formation by Dixon plot analysis
T1 sequence (P97612 whole entry): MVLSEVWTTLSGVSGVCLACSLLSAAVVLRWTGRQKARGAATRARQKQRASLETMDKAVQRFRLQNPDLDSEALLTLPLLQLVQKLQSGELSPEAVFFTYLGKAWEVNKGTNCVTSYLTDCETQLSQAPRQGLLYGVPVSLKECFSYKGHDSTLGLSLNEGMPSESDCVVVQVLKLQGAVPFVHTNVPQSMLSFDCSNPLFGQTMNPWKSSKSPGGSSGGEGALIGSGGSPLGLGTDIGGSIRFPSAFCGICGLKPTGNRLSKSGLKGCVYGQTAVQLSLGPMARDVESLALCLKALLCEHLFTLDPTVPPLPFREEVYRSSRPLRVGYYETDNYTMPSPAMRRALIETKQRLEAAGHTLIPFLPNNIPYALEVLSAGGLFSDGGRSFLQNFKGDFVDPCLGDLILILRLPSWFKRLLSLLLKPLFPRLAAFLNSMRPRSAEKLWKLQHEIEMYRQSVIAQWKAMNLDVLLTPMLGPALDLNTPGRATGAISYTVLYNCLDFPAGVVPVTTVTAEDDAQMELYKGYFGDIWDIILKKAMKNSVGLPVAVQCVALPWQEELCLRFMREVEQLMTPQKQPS

[2] = species on record: Mus musculus; experiment: Selectivity ratio of IC50 for mouse brain ABHD6 to mouse brain FAAH
[3] = species on record: Mus musculus; experiment: Selectivity ratio of IC50 for mouse brain MAGL to mouse brain FAAH
[4] = species on record: Mus musculus; experiment: Selectivity ratio of IC50 for mouse brain KIAA1363 to mouse brain FAAH
[5] = biological target: T2, Neutral cholesterol ester hydrolase 1 (Mus musculus, UniProt Q8BLF1); experiment: Inhibition of mouse brain KIAA1363 incubated for 10 mins prior to rhodamine-tagged fluorophosphonate addition measured after 10 mins by SDS-PAGE
T2 sequence (Q8BLF1 whole entry): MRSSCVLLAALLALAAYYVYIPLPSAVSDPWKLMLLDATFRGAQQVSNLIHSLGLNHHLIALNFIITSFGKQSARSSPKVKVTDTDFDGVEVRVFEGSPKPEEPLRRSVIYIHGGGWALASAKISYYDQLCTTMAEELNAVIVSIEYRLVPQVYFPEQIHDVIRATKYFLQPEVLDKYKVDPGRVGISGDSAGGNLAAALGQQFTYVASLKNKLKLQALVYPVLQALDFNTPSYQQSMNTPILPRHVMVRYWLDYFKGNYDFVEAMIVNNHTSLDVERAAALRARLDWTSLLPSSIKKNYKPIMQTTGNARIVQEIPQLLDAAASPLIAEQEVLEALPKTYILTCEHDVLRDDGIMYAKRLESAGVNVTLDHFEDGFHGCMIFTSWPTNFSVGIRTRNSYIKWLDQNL
How it was run: (§1)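 Mouse brain tissue was Dounce-homogenized in PBS pH 7.5, cleared at 1,400 g for 5 min, then split at 64,000 g for 45 min into soluble and membrane fractions. Proteome at 1 mg/mL in PBS was preincubated with inhibitor from DMSO stock for 10 min, then exposed to FP-rhodamine at 100 nM for 10 min at 25 °C. Gel bands were scanned and integrated relative to a DMSO control. IC50 came from dose-response curves, three trials per concentration.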

[6] = biological target: T3, Fatty-acid amide hydrolase 1 (Mus musculus, UniProt O08914); experiment: Inhibition of mouse brain FAAH incubated for 10 mins prior to rhodamine-tagged fluorophosphonate addition measured after 10 mins by SDS-PAGE; how it was run: as §1
T3 sequence (O08914 whole entry): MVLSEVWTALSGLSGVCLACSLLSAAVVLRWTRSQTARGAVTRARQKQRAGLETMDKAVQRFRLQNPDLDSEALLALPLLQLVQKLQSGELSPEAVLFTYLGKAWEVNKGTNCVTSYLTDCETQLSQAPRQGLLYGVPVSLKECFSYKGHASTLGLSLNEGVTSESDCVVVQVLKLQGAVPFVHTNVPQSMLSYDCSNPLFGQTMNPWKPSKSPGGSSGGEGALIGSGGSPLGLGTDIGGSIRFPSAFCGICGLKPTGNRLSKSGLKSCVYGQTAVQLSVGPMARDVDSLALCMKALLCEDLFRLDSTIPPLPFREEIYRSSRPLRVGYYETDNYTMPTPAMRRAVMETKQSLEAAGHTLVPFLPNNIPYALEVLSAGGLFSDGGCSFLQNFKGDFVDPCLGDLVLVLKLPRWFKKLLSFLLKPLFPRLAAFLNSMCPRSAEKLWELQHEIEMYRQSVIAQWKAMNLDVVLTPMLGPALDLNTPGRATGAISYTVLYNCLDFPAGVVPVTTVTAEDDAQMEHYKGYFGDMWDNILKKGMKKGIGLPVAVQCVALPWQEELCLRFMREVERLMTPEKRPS

[7] = biological target: T4, Monoacylglycerol lipase ABHD6 (Mus musculus, UniProt Q8R2Y0); experiment: Inhibition of mouse brain ABHD6 incubated for 10 mins prior to rhodamine-tagged fluorophosphonate addition measured after 10 mins by SDS-PAGE; assay type: tissue-based; how it was run: as §1
T4 sequence (Q8R2Y0 whole entry): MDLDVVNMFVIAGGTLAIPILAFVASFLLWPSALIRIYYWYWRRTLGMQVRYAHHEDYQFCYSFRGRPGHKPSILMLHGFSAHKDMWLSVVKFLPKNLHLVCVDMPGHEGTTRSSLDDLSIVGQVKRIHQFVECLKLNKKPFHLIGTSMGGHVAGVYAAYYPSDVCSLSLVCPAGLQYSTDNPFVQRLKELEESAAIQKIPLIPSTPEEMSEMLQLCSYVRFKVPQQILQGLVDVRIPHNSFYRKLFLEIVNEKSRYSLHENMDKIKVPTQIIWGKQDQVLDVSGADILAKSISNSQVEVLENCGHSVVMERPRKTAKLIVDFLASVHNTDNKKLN

[8] = biological target: T5, Monoglyceride lipase (Mus musculus, UniProt O35678); experiment: Inhibition of mouse brain MAGL incubated for 10 mins prior to rhodamine-tagged fluorophosphonate addition measured after 10 mins by SDS-PAGE; how it was run: as §1
T5 sequence (O35678 whole entry): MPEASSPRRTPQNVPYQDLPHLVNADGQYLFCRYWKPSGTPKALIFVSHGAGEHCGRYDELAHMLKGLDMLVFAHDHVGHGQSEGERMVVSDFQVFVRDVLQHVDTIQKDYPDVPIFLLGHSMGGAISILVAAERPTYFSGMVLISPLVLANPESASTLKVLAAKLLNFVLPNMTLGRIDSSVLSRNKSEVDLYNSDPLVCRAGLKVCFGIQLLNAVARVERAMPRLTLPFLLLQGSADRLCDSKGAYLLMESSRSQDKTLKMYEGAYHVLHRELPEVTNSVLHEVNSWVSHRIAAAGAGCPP

[9] = biological target: T6, Fatty-acid amide hydrolase 1 (Homo sapiens, UniProt O00519); experiment: Reversible inhibition of FAAH (unknown origin)
T6 sequence (O00519 whole entry): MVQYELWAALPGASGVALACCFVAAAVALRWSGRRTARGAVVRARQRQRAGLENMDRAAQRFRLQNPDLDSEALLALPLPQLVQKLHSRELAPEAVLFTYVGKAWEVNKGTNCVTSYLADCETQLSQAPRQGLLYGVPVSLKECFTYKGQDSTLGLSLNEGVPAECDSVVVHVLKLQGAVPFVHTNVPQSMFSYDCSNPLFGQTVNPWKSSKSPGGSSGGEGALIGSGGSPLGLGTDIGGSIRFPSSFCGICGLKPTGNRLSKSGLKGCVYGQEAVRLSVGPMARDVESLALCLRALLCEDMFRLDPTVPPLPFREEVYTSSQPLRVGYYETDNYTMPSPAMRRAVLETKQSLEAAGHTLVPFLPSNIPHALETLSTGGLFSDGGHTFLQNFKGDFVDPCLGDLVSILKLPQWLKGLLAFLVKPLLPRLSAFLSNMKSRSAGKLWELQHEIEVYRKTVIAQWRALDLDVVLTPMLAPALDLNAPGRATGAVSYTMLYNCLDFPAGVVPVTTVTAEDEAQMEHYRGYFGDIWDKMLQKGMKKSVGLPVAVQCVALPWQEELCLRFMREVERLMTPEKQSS

SMILES: COC(=O)c1cccc(-c2cnc(C(=O)C3CCc4cc(Oc5ccccc5)ccc4O3)o2)n1 (single isomer, unassigned; enantiomer 1)
- Ki [1]: 94 nM

SMILES: O=C(c1ncc(-c2ccccn2)o1)C1CCc2cc(Oc3ccccc3)ccc2O1 (single isomer, unassigned; enantiomer 2) [listing 1 of 2 here]
- Ratio IC50 [2]: > 200
- Ratio IC50 [3]: > 200
- Ratio IC50 [4]: > 200

SMILES: O=C(c1ncc(-c2ccccn2)o1)[C@H]1COc2cc(-c3ccccc3)ccc2C1
- Ki [1]: 23 nM

SMILES: O=C(c1ncco1)[C@@H]1COc2cc(-c3ccccc3)ccc2C1
- Ki [1]: 32 nM

SMILES: O=C(c1ncc(-c2ccccn2)o1)[C@@H]1COc2cc(-c3ccccc3)ccc2C1
- Ki [1]: 11 nM

SMILES: O=C(c1ncco1)[C@H]1COc2cc(OCc3ccccc3)ccc2C1
- Ki [1]: 20 nM

SMILES: O=C(c1ncco1)C1CCc2cc(Oc3ccccc3)ccc2O1 (single isomer, unassigned; enantiomer 2)
- Ki [1]: 31 nM

SMILES: O=C(c1ncco1)C1CCc2cc(Oc3ccccc3)ccc2O1 (single isomer, unassigned; enantiomer 1)
- Ki [1]: 17 nM

SMILES: O=C(c1ncc(I)o1)[C@@H]1COc2cc(Oc3ccccc3)ccc2C1
- Ki [1]: 31 nM

SMILES: O=C(c1ncco1)C1COc2cc(Oc3ccccc3)ccc2C1 (racemic)
- Ki [1]: 33 nM

SMILES: O=C(c1ncc(I)o1)[C@H]1COc2cc(Oc3ccccc3)ccc2C1
- Ki [1]: 20 nM

SMILES: O=C(c1ncc(-c2ccccn2)o1)C1COc2cc(OCc3ccccc3)ccc2C1 (racemic)
- Ki [1]: 17 nM

SMILES: O=C(c1ncc(-c2ccccn2)o1)C1CCc2cc(Oc3ccccc3)ccc2O1 (single isomer, unassigned; enantiomer 2) [listing 2 of 2 here]
- Ki [1]: 120 nM
- IC50 [5]: > 100000 nM
- IC50 [6]: 50 nM
- IC50 [7]: > 100000 nM
- IC50 [8]: > 100000 nM

SMILES: O=C(c1ncco1)[C@@H]1COc2cc(OCc3ccccc3)ccc2C1
- Ki [1]: 16 nM

SMILES: COC(=O)c1cccc(-c2cnc(C(=O)[C@@H]3COc4cc(Oc5ccccc5)ccc4C3)o2)n1
- Ki [1]: 333 nM

SMILES: O=C(c1ncc(-c2ccccn2)o1)[C@@H]1COc2cc(OCc3ccccc3)ccc2C1
- Ki [1]: 17 nM

SMILES: CCCCCCC(C)OC(=O)C(Br)C(C)=O (configuration not stated)
- Ki [9]: 800 nM

SMILES: O=C(c1ncc(-c2ccccn2)o1)[C@H]1CCc2cc(Oc3ccccc3)ccc2C1
- Ki [1]: 4.4 nM

SMILES: O=C(c1ncc(-c2ccccn2)o1)[C@H]1COc2cc(Oc3ccccc3)ccc2C1
- Ki [1]: 18 nM
- Ratio IC50 [2]: > 200
- IC50 [5]: > 100000 nM
- IC50 [6]: 90 nM
- Ratio IC50 [3]: > 200
- IC50 [7]: > 100000 nM
- IC50 [8]: > 100000 nM
- Ratio IC50 [4]: > 200

SMILES: O=C(c1ncc(-c2ccccn2)o1)C1CCc2cc(Oc3ccccc3)ccc2O1 (single isomer, unassigned) [listing 1 of 2 here]
- Ratio IC50 [2]: > 200
- Ratio IC50 [3]: > 200
- Ratio IC50 [4]: > 200

SMILES: O=C(c1ncc(-c2ccccn2)o1)[C@@H]1COc2cc(Oc3ccccc3)ccc2C1
- Ki [1]: 27 nM
- Ratio IC50 [2]: > 200
- IC50 [5]: > 100000 nM
- IC50 [6]: 460 nM
- Ratio IC50 [3]: > 200
- IC50 [7]: > 100000 nM
- IC50 [8]: > 100000 nM
- Ratio IC50 [4]: > 200

SMILES: COC(=O)c1cccc(-c2cnc(C(=O)[C@H]3COc4cc(Oc5ccccc5)ccc4C3)o2)n1
- Ki [1]: 41 nM

SMILES: O=C(c1ncc(-c2ccccn2)o1)[C@H]1COc2cc(OCc3ccccc3)ccc2C1
- Ki [1]: 18 nM

SMILES: COC(=O)c1cccc(-c2cnc(C(=O)C3CCc4cc(Oc5ccccc5)ccc4O3)o2)n1 (single isomer, unassigned; enantiomer 2)
- Ki [1]: 210 nM

SMILES: O=C(c1ncc(-c2ccccn2)o1)C1CCc2cc(Oc3ccccc3)ccc2O1 (single isomer, unassigned) [listing 2 of 2 here]
- Ki [1]: 36 nM
- IC50 [5]: > 100000 nM
- IC50 [6]: 70 nM
- IC50 [7]: > 100000 nM
- IC50 [8]: > 100000 nM

SMILES: O=C(c1ncco1)[C@H]1COc2cc(-c3ccccc3)ccc2C1
- Ki [1]: 20 nM
